# Assay results of several laboratories.
# Protocols differ between the studies behind these lines.
# Target: Casein kinase I isoform epsilon (CSNK1E, Homo sapiens, UniProt P49674)
Structure (SMILES),read-out,method,tested at,remaining binding [%]
CN(CCCC(F)(F)F)c1nccc(-c2cnn3ncccc23)n1,binding,,1 µM,100
C[C@@H](c1ccc(-n2cnc3c(N)ncnc32)cc1)N1CCc2nn(C)c(Cc3ccccc3)c2C1=O,binding,competition with immobilised ligand,0.1 µM,83
CC1CCCN1c1nccc(-c2cnn3ncccc23)n1 (stereo not shown),binding,,1 µM,100
Cc1nc(N2CC[C@@H](O)C2)ncc1-c1cc(C(F)(F)F)cc2[nH]ncc12,binding,competition with immobilised ligand,1 µM,79
O=C(c1ccc(Nc2ncc(Cl)c(-c3ccc(Cl)s3)n2)cc1)N1CCC(N2CCCC2)CC1,binding,competition with immobilised ligand,1 µM,100
Cc1cnn2ncc(-c3ccnc(N(C)C)n3)c2c1,binding,,1 µM,60
CNC(=O)[C@@H]1CC[C@@H](n2c(-c3ccc4cnccc4c3)nc3ccc(C(=O)NCc4cccc(C(N)=O)c4)cc32)C1,binding,competition with immobilised ligand,1 µM,100
O=c1nc(-c2ccccn2)sc2ccccc12,binding,competition with immobilised ligand,1 µM,88
c1cnn2ncc(-c3ccnc(N4CCC45COC5)n3)c2c1,binding,,1 µM,53
CC(=O)N1CCC(c2ccc(C(=O)NC3=NCCN3)cc2C(F)(F)F)CC1,cell-free assay,competition with immobilised ligand,1 µM,100
c1cncc(-c2cccc(Nc3nccc(NC4CCCCC4)n3)c2)c1,binding,competition with immobilised ligand,10 µM,11
C=CC(=O)N1CCC(C(=O)NCC(=O)N2CCN(c3nc(-c4cnc(N)nc4C(F)F)nc(N4CCOCC4)n3)CC2)CC1,binding,competition with immobilised ligand,1 µM,87
CNCc1ccccc1-c1csc([C@@H](C)Nc2nc(C)nc3cc(OC)c(OC)cc23)c1,cell-free assay,competition with immobilised ligand,1 µM,99
C[C@@H]1CCN(c2nccc(-c3cnn4ncccc34)n2)C1,binding,,1 µM,86
Nc1ncc2c(n1)-c1c([nH]c3ccc(C#CC4CC4)cc13)CCCC2,binding,competition with immobilised ligand,1 µM,100
CC(=O)N1CCC(c2ccc(C(=O)NC(=N)N)cc2C(F)(F)F)CC1,cell-free assay,competition with immobilised ligand,1 µM,100
Cc1cnc(Nc2ccc(C(=O)N3CCC(N4CCCC4)CC3)cc2)nc1-c1cc2ccccc2s1,binding,competition with immobilised ligand,1 µM,100
Cc1cc(C)c(-n2ccn3nc(-c4cccnc4)cc23)cc1NC(=O)c1cc(C#N)cc(S(F)(F)(F)(F)F)c1,cell-free assay,competition with immobilised ligand,0.1 µM,98.7
O=C(NCC1CCOCC1)c1n[nH]cc1NC(=O)c1c(F)cccc1F,binding,competition with immobilised ligand,1 µM,81
N[C@H]1CCN(c2nccc(-c3cnn4ncccc34)n2)C1,binding,,1 µM,47
O=C(c1ccc(Nc2ncc(Cl)c(-c3cc4ccccc4s3)n2)cc1)N1CCC(N2CCCC2)CC1,binding,competition with immobilised ligand,1 µM,100
COc1ncc2cc3ccccc3nc2c1C#N,cell-free assay,competition with immobilised ligand,5 µM,86
